Activity calls are given as the source filed them. No cut-off for these calls is given here.
Experiments:
[1] = target: T1, Alpha-1D adrenergic receptor (Rattus norvegicus, UniProt P23944); test: Binding affinity towards rat cloned Alpha-1D adrenergic receptor; value ranges from (1.3 -1.6)
T1 sequence (P23944 whole entry): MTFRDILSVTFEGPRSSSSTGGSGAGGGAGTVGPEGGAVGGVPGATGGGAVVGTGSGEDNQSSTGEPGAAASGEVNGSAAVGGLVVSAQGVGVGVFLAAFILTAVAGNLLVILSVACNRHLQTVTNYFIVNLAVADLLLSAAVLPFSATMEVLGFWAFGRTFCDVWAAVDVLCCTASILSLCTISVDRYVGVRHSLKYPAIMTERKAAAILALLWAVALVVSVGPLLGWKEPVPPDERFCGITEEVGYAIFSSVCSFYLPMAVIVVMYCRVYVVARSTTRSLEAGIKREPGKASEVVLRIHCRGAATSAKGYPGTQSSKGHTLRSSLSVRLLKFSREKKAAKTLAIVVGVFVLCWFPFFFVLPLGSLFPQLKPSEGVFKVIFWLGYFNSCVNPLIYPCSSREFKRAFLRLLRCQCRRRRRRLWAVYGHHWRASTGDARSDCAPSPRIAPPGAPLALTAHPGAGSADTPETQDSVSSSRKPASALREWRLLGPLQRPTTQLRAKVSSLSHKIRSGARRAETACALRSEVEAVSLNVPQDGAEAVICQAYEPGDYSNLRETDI

Canis familiaris [2] = test: Dose corresponding to a 20 mmHg increase in mean arterial pressure (MAP) was determined in vivo in isoflurane anesthetized female beagles; assay type: functional, Canis lupus familiaris, Beagle, Artery
How it was run: (§1)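 Female beagles under isoflurane anesthesia; MAP by chronically implanted telemetry transducer/transmitter, IUP by urethral catheter, recorded simultaneously. Increasing iv doses given; maximal effect of each dose taken within 1 min of dosing. Doses giving 5 mmHg IUP rise (IUP ED5) and 20 mmHg MAP rise (MAP ED20) calculated, nmol/kg, mean ± SEM, n ≥ 4.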

Canis familiaris [3] = test: Dose corresponding to a 5 mmHg increase in Intraurethral pressure (IUP) was determined in vivo in isoflurane anesthetized female beagles; assay type: functional, Canis lupus familiaris, Beagle; how it was run: as §1
[4] = target: T2, Alpha-1B adrenergic receptor (Mesocricetus auratus, UniProt P18841); test: Binding affinity towards hamster cloned Alpha-1B adrenergic receptor; value ranges from (2.0 -4.4); design: species or system Cricetulus griseus
T2 sequence (P18841 whole entry): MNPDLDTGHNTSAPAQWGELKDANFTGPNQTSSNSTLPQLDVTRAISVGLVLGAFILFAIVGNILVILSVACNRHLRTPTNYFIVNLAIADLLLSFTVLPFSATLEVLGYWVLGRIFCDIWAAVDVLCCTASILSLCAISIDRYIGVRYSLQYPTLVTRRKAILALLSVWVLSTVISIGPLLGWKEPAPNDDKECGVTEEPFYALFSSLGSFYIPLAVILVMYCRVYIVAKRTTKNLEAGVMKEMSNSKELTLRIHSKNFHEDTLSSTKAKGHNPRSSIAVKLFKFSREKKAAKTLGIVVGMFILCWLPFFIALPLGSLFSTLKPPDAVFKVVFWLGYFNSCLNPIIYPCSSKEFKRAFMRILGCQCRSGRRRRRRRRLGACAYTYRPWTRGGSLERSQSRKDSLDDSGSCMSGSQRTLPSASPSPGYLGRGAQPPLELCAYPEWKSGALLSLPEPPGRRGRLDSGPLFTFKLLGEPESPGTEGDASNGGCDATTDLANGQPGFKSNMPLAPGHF

Rattus norvegicus [5] = species on record: Rattus norvegicus; test: (§2) In vitro percent efficacy of compound was tested in rat aorta; assay type: functional
How it was run: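 Isolated tissue contraction: agonist dose–response curves run in rat aorta (α1D) and rat spleen (α1B). Efficacy is the percent response relative to phenylephrine. EC50 is taken as the dose contracting the tissue 50%. Data reported ± SEM.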

Oryctolagus cuniculus = species on record: Oryctolagus cuniculus; test: In vitro percent efficacy of compound was tested in rabbit urethra; assay type: functional
[6] = target: T3, Alpha-1A adrenergic receptor (Rattus norvegicus, UniProt P43140); test: Binding affinity towards rat submaxillary gland Alpha-1 adrenergic receptor; value ranges from (0.12 - 0.15)
T3 sequence (P43140 whole entry): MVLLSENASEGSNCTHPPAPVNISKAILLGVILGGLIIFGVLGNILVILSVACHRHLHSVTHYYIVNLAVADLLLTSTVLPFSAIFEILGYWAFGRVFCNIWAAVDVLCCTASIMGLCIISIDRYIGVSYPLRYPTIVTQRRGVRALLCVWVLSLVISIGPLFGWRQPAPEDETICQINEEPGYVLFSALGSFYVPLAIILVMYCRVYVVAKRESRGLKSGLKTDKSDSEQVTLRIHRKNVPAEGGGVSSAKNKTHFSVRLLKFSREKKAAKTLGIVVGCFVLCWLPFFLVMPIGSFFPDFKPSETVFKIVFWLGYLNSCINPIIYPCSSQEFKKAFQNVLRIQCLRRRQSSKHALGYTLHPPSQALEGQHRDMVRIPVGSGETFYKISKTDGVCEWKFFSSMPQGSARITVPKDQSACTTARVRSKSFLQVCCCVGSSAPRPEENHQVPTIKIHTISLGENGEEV

[7] = target: T1, Alpha-1D adrenergic receptor; test: Antagonistic activity against Alpha-1D adrenergic receptor determined using phenylephrine challenge in rat aorta isolated tissues.; assay type: functional, tissue-based; details: read-out: pA2 (converted)
[8] = target: T4, Alpha-1B adrenergic receptor (Rattus norvegicus) (UniProt P15823); test: Effective concentration in vitro against rat spleen Alpha-1B adrenergic receptor (EC50 < 15%) at a concentration of 10 uM; NA is not active; assay type: tissue-based
T4 sequence (whole entry): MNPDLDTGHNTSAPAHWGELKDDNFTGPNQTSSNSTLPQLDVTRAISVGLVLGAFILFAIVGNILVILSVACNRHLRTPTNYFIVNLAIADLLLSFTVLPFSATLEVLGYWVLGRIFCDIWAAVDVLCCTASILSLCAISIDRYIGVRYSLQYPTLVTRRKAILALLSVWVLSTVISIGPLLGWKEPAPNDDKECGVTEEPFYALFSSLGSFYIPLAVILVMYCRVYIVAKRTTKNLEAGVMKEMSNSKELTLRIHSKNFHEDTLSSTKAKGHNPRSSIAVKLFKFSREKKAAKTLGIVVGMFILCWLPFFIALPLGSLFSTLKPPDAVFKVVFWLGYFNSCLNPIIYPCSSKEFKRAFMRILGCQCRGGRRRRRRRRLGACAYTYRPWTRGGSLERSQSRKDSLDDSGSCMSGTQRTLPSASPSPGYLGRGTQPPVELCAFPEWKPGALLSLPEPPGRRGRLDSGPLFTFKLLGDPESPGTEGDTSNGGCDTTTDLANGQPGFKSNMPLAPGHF

[9] = target: T5, Alpha-1B adrenergic receptor (Rattus norvegicus, UniProt P15823); test: Antagonistic activity against Alpha-1B adrenergic receptor determined using phenylephrine challenge in rat spleen isolated tissues.; assay type: functional, tissue-based; details: read-out: pA2 (converted)
T5 sequence (P15823 whole entry): T4 sequence (whole entry)

[10] = target: T1, Alpha-1D adrenergic receptor; test: Effective concentration in vitro against rat aorta Alpha-1D adrenergic receptor;* indicates EC50 < 15% at a concentration of 10 uM; assay type: tissue-based
[11] = target: T3, Alpha-1A adrenergic receptor; test: Binding affinity towards rat submaxillary gland Alpha-1 adrenergic receptor; value ranges from (6.2 - 15)
[12] = target: T1, Alpha-1D adrenergic receptor; test: Binding affinity towards rat cloned Alpha-1D adrenergic receptor; value ranges from (5.5 -13)
[13] = target: T5, Alpha-1B adrenergic receptor; test: Effective concentration in vitro against rat spleen Alpha-1B adrenergic receptor indicates EC50 < 15% at a concentration of 10 uM; assay type: tissue-based
[14] = target: T2, Alpha-1B adrenergic receptor; test: Binding affinity towards hamster cloned Alpha-1B adrenergic receptor mean;value ranges from( 6.4 -14); design: species or system Cricetulus griseus
Rattus norvegicus [15] = species on record: Rattus norvegicus; test: as §2; assay type: functional; remark: listed apart in the source
Rattus norvegicus [16] = species on record: Rattus norvegicus; test: In vitro percent efficacy of compound was tested rat spleen; assay type: functional
[17] = target: T3, Alpha-1A adrenergic receptor; test: Binding affinity towards rat submaxillary gland Alpha-1 adrenergic receptor; value ranges from (1.6 -2.5)
[18] = target: T2, Alpha-1B adrenergic receptor; test: Binding affinity towards hamster cloned Alpha-1B adrenergic receptor; value ranges from (6.2 -7.7); design: species or system Cricetulus griseus
Rattus norvegicus [19] = species on record: Rattus norvegicus; test: In vitro percent efficacy of compound was tested in rat spleen; assay type: functional
[20] = target: T1, Alpha-1D adrenergic receptor; test: Binding affinity towards rat cloned Alpha-1D adrenergic receptor; value ranges from (1.5 - 1.9)

Row | SMILES | ED20 (Canis familiaris [2]) [nM/kg] | ED5 (Canis familiaris [3]) [nM/kg] | Efficacy (Oryctolagus cuniculus) [%] | EC50 [10] [µM] | EC50 [13] [µM] | Efficacy (Rattus norvegicus [15]) [%] | other results
1 | CS(=O)(=O)Nc1c(O)ccc2c1CCCC2C1=NCCN1 (stereo not drawn) | 0.27 | 0.16 | 88 |  |  |  | Ki [1]: 1.5 µM; Ki [4]: 2.9 µM; Efficacy (Rattus norvegicus [5]): 100%
2 | CCS(=O)(=O)Nc1cccc(Cc2c[nH]cn2)c1 | 80 | 12 | 80 |  |  |  | Ki [6]: 0.14 µM; Kb [7]: 0.631 µM; NA [8]: inactive; Kb [9]: 3.98 µM
3 | C[C@H](N)[C@H](O)c1ccccc1 [(1R,2S)-PHENYLPROPANOLAMINE] | 330 | 1100 | 68 | 58 | 280 | 91 | Ki [11]: 9.8 µM; Ki [12]: 8.4 µM; Ki [14]: 9.6 µM; Efficacy (Rattus norvegicus [16]): 34%
4 | COc1ccc(OC)c(C(O)CN)c1 (stereo not drawn) [DESGLYMIDODRINE] | 250 | 205 | 133 | 1.9 | 85 | 106 | Ki [17]: 2 µM; Ki [18]: 6.9 µM; Efficacy (Rattus norvegicus [19]): 68%; Ki [20]: 1.7 µM

— ChEMBL document CHEMBL1135819, “N-[3-(1H-imidazol-4-ylmethyl)phenyl]ethanesulfonamide (ABT-866, 1),(1) a novel alpha(1)-adrenoceptor ligand with an enhanced in vitro and in vivo profile relative to phenylpropanolamine and midodrine” (J Med Chem, 2002)
